In ChEMBL document CHEMBL4052621, “Identification of new anti-inflammatory agents based on nitrosporeusine natural products of marine origin” (Eur J Med Chem, 2017):
Activity calls are given as the source filed them. The calls are words filed in the database; no cut-off is given here.

Key:
RAW264.7 [1] = test: Cytotoxicity against mouse RAW264.7 cells assessed as decrease in cell viability after 24 hrs by MTT assay; format: cell-based; details: RAW264.7, 24 h
Method in brief: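 RAW264.7 macrophage viability after compound exposure was measured by MTT assay. IC50 (µM) was calculated and reported with a 95% confidence interval.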

RAW264.7 [2] = test: Selectivity index, ratio IC50 for cytotoxicity against mouse RAW264.7 cells to IC50 for antiinflammatory activity in mouse RAW264.7 cells; format: functional
Method in brief: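 Ratio A/B in RAW 264.7 cells. A is the cytotoxicity IC50 from the MTT assay. B is the IC50 for inhibiting NO production in LPS-stimulated cells, with nitrite in the culture medium measured by Griess reagent. Both IC50s are reported with 95% confidence intervals.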

[3] = Antiviral activity against Influenza A virus A/WSN/33(H1N1) infected in MDCK cells at 50 uM preincubated for 15 mins measured after 1.5 days by CellTiter-Glo assay relative to control; format: functional, Influenza A virus (A/WSN/1933(H1N1))
[4] = Antiviral activity against Influenza A virus A/WSN/33(H1N1) infected in MDCK cells preincubated for 1 hr followed by compound wash measured after 48 hrs by plaque reduction assay; format: functional, cell-based, Influenza A virus (A/WSN/1933(H1N1))
RAW264.7 [5] = test: Antiinflammatory activity in mouse RAW264.7 cells assessed as inhibition of LPS-induced NO production after 24 hrs by Griess assay; format: functional, cell-based
Method in brief: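 LPS-stimulated RAW264.7 cells were co-treated with compound. Nitrite, a stable NO metabolite, was measured in culture medium with Griess reagent. IC50 (µM) was reported with a 95% confidence interval.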

RAW264.7 [6] = test: Antiinflammatory activity in mouse RAW264.7 cells assessed as inhibition of LPS-induced COX-2 production at 30 uM after 24 hrs by Western blot analysis; format: functional, cell-based
Method in brief: (§1)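 Immunoblot of protein from RAW 264.7 cells under control, LPS, and LPS + enantiomer (30 µM) conditions. COX-2, iNOS and phospho-NF-κB bands were quantified by densitometry and normalised to β-actin. Mean ± SD from 3 independent experiments; p-values are versus LPS-treated cells.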

RAW264.7 [7] = test: Antiinflammatory activity in mouse RAW264.7 cells assessed as inhibition of LPS-induced iNOS production at 30 uM after 24 hrs by Western blot analysis; format: functional, cell-based; method in brief: as §1
Mus musculus = organism: Mus musculus; test: Inhibition of LPS-induced NFkappaB phosphorylation in mouse RAW264.7 cells at 30 uM after 24 hrs by Western blot analysis; format: cell-based; method in brief: as §1
RAW264.7 [8] = test: Antiinflammatory activity in mouse RAW264.7 cells assessed as inhibition of LPS-induced IL-12 production at 30 uM after 24 hrs by phycoerythrin staining based flow cytometry; format: functional, cell-based
Method in brief: (§2)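 LPS-stimulated RAW 264.7 cells were co-treated with enantiomers at 30 µM. Cell protein extracts were analysed by cytometric bead array for IL-12, IL-6, TNF-α, MCP-1 and IFN-γ and compared with LPS-only cells. Mean ± SD of three independent experiments.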

RAW264.7 [9] = test: Antiinflammatory activity in mouse RAW264.7 cells assessed as inhibition of LPS-induced IL-6 production at 30 uM after 24 hrs by phycoerythrin staining based flow cytometry; format: functional, cell-based; method in brief: as §2
RAW264.7 [10] = test: Antiinflammatory activity in mouse RAW264.7 cells assessed as inhibition of LPS-induced TNF-alpha production at 30 uM after 24 hrs by phycoerythrin staining based flow cytometry; format: functional, cell-based; method in brief: as §2
RAW264.7 [11] = test: Antiinflammatory activity in mouse RAW264.7 cells assessed as inhibition of LPS-induced […] production at 30 uM after 24 hrs by phycoerythrin staining based flow cytometry; format: functional, cell-based; method in brief: as §2
RAW264.7 [12] = test: Antiinflammatory activity in mouse RAW264.7 cells assessed as inhibition of LPS-induced MCP-1 production at 30 uM after 24 hrs by phycoerythrin staining based flow cytometry; format: functional, cell-based; method in brief: as §2

| Structure (SMILES) | IC50 (RAW264.7 [1]) [µM] | Ratio IC50 (RAW264.7 [2]) | Activity [3] [%] | EC50 [4] [µM] | inhibition (RAW264.7 [5]) | inhibition (RAW264.7 [6]) | inhibition (RAW264.7 [7]) | inhibition (Mus musculus) | inhibition (RAW264.7 [8]) | inhibition (RAW264.7 [9]) | inhibition (RAW264.7 [10]) | inhibition (RAW264.7 [11]) | inhibition (RAW264.7 [12]) |
| --- | --- | --- | --- | --- | --- | --- | --- | --- | --- | --- | --- | --- | --- |
| O=C(S[C@]12CC[C@H](O)[C@H]1C(=O)NC2=O)c1ccc(O)cc1 | 1380 | 9.85 | 30.9 | 113 | – | – | – | – | – | – | – | – | – |
| CC(=O)O[C@H]1CC[C@@]2(SC(=O)c3ccc(F)cc3)C(=O)NC(=O)[C@@H]12 | – | – | – | – | Active | Active | Active | Active | Active | Active | Active | Active | Active |
